Measured values from ChEMBL document CHEMBL1154352, “Toll-like receptor 7 selective synthetic oligoribonucleotide agonists: synthesis and structure-activity relationship studies” (J Med Chem, 2009).
The source made the active and inactive calls. The calls are words filed in the database; no cut-off is given here.

Columns and labels:
PBMC [1] = assay: Immunomodulatory activity in human PBMC assessed as induction of TNFalpha at 100 ug/ml after 24 hrs; format: functional, cell-based
In short: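 Human PBMCs plated at 5 × 10^6 cells/mL; compounds dissolved in PBS added at various concentrations, 37 °C for 24 h. Supernatant cytokines/chemokines quantified with human Luminex multiplex kit.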

[2] = target: T1, Toll-like receptor 7 (Homo sapiens) (UniProt Q9NYK1); assay: Activation of human TLR7 expressed in HEK293XL assessed as fold induction of NF-kappaB activity at 50 ug/ml after 18 hrs by reporter gene assay relative to control
T1 sequence (whole entry): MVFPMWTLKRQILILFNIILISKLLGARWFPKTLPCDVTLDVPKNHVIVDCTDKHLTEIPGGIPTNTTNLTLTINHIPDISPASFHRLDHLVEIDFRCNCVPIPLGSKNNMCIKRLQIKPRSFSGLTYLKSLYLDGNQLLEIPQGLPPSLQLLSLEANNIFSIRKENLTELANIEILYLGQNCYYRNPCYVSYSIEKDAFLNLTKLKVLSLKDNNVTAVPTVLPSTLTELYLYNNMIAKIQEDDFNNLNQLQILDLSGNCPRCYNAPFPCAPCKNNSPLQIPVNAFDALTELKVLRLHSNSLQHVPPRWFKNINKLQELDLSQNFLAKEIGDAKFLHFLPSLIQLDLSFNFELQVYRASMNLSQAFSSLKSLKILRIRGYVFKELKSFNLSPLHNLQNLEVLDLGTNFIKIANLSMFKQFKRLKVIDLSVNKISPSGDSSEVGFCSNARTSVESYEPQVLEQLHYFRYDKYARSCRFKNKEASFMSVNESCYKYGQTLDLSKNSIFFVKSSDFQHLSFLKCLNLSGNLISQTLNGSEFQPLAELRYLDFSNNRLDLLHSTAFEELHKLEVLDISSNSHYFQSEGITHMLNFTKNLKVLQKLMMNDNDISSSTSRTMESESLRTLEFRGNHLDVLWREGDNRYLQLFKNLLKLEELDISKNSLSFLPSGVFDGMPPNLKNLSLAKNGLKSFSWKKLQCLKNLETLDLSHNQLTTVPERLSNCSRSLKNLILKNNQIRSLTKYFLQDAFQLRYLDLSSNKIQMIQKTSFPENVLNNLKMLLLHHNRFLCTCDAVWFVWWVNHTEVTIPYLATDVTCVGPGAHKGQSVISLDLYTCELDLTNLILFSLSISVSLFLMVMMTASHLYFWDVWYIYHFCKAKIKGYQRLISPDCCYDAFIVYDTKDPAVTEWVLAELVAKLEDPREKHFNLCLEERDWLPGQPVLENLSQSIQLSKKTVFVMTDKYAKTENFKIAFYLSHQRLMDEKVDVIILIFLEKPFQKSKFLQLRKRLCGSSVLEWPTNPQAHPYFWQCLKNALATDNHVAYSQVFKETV
In short: (§1)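 HEK293 cells stably expressing human TLR7 or TLR8, transiently transfected with SEAP reporter plasmid; medium replaced, SIMRA compounds added, 18 h incubation. Supernatant SEAP measured by QuantiBlue; expressed as fold increase in NF-κB activity over PBS control. Tabulated data at 50 μg/mL, representative of three independent experiments.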

PBMC [3] = assay: Immunomodulatory activity in human PBMC assessed as induction of IFN-alpha at 100 ug/ml after 24 hrs
Splenocyte = assay: Immunomodulatory activity in C57BL/6 mouse splenocytes bearing TLR7 receptor assessed as IL12 release at 100 ug/ml after 24 hrs by ELISA; format: functional, cell-based
In short: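 C57BL/6 splenocytes in RPMI 1640 with 10% FBS, penicillin/streptomycin, 2 mM L-glutamine, plated at 5 × 10^6 cells/mL; compounds in PBS added, 37 °C for 24 h. Supernatant IL-12 and IL-6 by ELISA; representative of three independent experiments.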

[4] = target: Toll-like receptor 3 (Homo sapiens) (UniProt O15455); assay: Activation of human TLR3 expressed in HEK293 assessed as induction of NF-kappaB activity reporter gene assay; format: cell-based
[5] = target: T2, Toll-like receptor 8 (Homo sapiens) (UniProt Q9NR97); assay: Activation of human TLR8 expressed in HEK293XL assessed as fold induction of NF-kappaB activity at 50 ug/ml after 18 hrs by reporter gene assay relative to control; in short: as §1
T2 sequence (whole entry): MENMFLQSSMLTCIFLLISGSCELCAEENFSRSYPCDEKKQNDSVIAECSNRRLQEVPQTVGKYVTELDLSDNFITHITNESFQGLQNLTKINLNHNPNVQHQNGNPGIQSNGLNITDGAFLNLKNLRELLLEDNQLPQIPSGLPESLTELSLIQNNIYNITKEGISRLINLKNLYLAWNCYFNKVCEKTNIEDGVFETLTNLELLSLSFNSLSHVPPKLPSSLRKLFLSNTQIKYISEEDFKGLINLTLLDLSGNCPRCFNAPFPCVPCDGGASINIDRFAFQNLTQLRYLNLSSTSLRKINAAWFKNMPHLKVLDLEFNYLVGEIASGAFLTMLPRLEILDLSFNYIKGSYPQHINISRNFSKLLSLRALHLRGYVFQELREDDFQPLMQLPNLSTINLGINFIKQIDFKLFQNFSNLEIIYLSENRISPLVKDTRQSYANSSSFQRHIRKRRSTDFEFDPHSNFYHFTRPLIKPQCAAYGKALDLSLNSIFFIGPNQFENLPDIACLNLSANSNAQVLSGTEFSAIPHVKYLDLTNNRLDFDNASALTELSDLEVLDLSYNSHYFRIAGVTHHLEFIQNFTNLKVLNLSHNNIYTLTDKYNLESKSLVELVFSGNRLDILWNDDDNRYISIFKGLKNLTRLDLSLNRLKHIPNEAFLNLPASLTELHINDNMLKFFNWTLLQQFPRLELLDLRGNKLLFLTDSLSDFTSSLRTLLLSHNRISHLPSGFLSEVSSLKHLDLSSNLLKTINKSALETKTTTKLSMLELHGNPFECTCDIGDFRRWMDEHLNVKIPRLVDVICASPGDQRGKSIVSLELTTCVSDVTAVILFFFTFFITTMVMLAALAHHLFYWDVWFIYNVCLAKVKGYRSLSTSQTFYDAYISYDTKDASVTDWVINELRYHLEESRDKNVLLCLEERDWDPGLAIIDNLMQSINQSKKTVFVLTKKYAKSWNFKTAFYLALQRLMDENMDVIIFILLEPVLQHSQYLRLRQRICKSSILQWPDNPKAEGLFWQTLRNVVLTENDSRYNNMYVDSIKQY

Sequence of Toll-like receptor 3 (Homo sapiens) (O15455 whole entry): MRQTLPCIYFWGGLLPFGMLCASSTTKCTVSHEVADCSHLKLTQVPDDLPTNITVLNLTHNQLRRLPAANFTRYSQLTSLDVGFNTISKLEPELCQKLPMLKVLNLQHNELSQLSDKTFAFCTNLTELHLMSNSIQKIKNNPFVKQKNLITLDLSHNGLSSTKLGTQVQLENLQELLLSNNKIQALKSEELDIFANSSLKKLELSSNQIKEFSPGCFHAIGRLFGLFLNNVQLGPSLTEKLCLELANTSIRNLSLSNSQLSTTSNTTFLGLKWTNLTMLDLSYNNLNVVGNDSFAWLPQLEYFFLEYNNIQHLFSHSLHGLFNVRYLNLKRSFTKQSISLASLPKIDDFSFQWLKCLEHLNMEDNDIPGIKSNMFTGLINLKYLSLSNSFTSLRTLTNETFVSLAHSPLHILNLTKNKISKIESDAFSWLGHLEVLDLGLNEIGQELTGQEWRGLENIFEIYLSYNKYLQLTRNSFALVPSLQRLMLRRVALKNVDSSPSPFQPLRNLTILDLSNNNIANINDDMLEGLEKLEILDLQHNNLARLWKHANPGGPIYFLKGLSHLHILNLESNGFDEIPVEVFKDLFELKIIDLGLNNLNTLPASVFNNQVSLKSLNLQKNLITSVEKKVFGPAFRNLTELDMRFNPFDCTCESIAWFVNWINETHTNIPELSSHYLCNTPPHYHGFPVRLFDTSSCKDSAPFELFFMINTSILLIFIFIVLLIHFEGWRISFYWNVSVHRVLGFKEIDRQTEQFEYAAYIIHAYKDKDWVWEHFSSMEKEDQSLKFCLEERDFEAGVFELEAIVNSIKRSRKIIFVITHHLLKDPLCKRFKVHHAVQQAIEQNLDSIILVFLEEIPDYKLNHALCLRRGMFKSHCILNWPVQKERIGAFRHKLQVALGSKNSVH

Row | SMILES | Activity (PBMC [1]) | fold change (FC) [2] | IFN-alpha (PBMC [3]) | Activity (Splenocyte) | Activity [4] | fold change (FC) [5]
1 | Nc1ccn([C@@H]2O[C@H](COP(=O)(S)O[C@H]3[C@@H](O)[C@H](n4cnc5c(N)ncnc54)O[C@@H]3COP(=O)(S)O[C@H]3[C@@H](O)[C@H](n4cnc5c(N)ncnc54)O[C@@H]3CO)[C@@H](OP(=O)(S)OC[C@H]3O[C@@H](n4ccc(=O)[nH]c4=O)[C@H](O)[C@@H]3OP(=O)(S)OC[C@H]3O[C@@H](n4ccc(=O)[nH]c4=O)[C@H](O)[C@@H]3OP(=O)(S)OC[C@H]3O[C@@H](n4ccc5c(=O)[nH]c(N)nc54)[C@H](O)[C@@H]3OP(=O)(S)OC[C@H]3O[C@@H](n4cnc5c(N)ncnc54)[C@H](O)[C@@H]3OP(=O)(S)OC[C@H]3O[C@@H](n4ccc5c(=O)[nH]c(N)nc54)[C@H](O)[C@@H]3OP(=O)(S)OC[C@H]3O[C@@H](n4ccc(N)nc4=O)[C@H](O)[C@@H]3OP(=O)(S)OC[C@H]3O[C@@H](n4ccc(=O)[nH]c4=O)[C@H](O)[C@@H]3OP(=O)(S)OC[C@H]3O[C@@H](n4ccc(=O)[nH]c4=O)[C@H](O)[C@@H]3OP(=O)(S)OCC(O)COP(=O)(S)O[C@H]3[C@@H](O)[C@H](n4ccc(=O)[nH]c4=O)O[C@@H]3COP(=O)(S)O[C@H]3[C@@H](O)[C@H](n4ccc(=O)[nH]c4=O)O[C@@H]3COP(=O)(S)O[C@H]3[C@@H](O)[C@H](n4ccc(N)nc4=O)O[C@@H]3COP(=O)(S)O[C@H]3[C@@H](O)[C@H](n4ccc5c(=O)[nH]c(N)nc54)O[C@@H]3COP(=O)(S)O[C@H]3[C@@H](O)[C@H](n4cnc5c(N)ncnc54)O[C@@H]3COP(=O)(S)O[C@H]3[C@@H](O)[C@H](n4ccc5c(=O)[nH]c(N)nc54)O[C@@H]3COP(=O)(S)O[C@H]3[C@@H](O)[C@H](n4ccc(=O)[nH]c4=O)O[C@@H]3COP(=O)(S)O[C@H]3[C@@H](O)[C@H](n4ccc(=O)[nH]c4=O)O[C@@H]3COP(=O)(S)O[C@H]3[C@@H](O)[C@H](n4ccc(N)nc4=O)O[C@@H]3COP(=O)(S)O[C@H]3[C@@H](O)[C@H](n4cnc5c(N)ncnc54)O[C@@H]3COP(=O)(S)O[C@H]3[C@@H](O)[C@H](n4cnc5c(N)ncnc54)O[C@@H]3CO)[C@H]2O)c(=O)n1 (some centres not stated) | 74.4 pg/mL | 20.1 | 106 pg/mL | Active | inactive | 1
2 | Nc1ccn([C@@H]2O[C@H](COP(=O)(S)O[C@H]3[C@@H](O)[C@H](n4cnc5c(N)ncnc54)O[C@@H]3CO)[C@@H](OP(=O)(S)OC[C@H]3O[C@@H](n4ccc(=O)[nH]c4=O)[C@H](O)[C@@H]3OP(=O)(S)OC[C@H]3O[C@@H](n4ccc(=O)[nH]c4=O)[C@H](O)[C@@H]3OP(=O)(S)OC[C@H]3O[C@@H](n4ccc5c(=O)[nH]c(N)nc54)[C@H](O)[C@@H]3OP(=O)(S)OC[C@H]3O[C@@H](n4cnc5c(N)ncnc54)[C@H](O)[C@@H]3OP(=O)(S)OC[C@H]3O[C@@H](n4ccc(N)nc4=O)[C@H](O)[C@@H]3OP(=O)(S)OC[C@H]3O[C@@H](n4ccc5c(=O)[nH]c(N)nc54)[C@H](O)[C@@H]3OP(=O)(S)OC[C@H]3O[C@@H](n4cnc5c(N)ncnc54)[C@H](O)[C@@H]3OP(=O)(S)OC[C@H]3O[C@@H](n4ccc(=O)[nH]c4=O)[C@H](O)[C@@H]3OP(=O)(S)OC[C@H]3O[C@@H](n4ccc(=O)[nH]c4=O)[C@H](O)[C@@H]3OP(=O)(S)OCC(O)COP(=O)(S)O[C@H]3[C@@H](O)[C@H](n4ccc(=O)[nH]c4=O)O[C@@H]3COP(=O)(S)O[C@H]3[C@@H](O)[C@H](n4ccc(=O)[nH]c4=O)O[C@@H]3COP(=O)(S)O[C@H]3[C@@H](O)[C@H](n4cnc5c(N)ncnc54)O[C@@H]3COP(=O)(S)O[C@H]3[C@@H](O)[C@H](n4ccc5c(=O)[nH]c(N)nc54)O[C@@H]3COP(=O)(S)O[C@H]3[C@@H](O)[C@H](n4ccc(N)nc4=O)O[C@@H]3COP(=O)(S)O[C@H]3[C@@H](O)[C@H](n4cnc5c(N)ncnc54)O[C@@H]3COP(=O)(S)O[C@H]3[C@@H](O)[C@H](n4ccc5c(=O)[nH]c(N)nc54)O[C@@H]3COP(=O)(S)O[C@H]3[C@@H](O)[C@H](n4ccc(=O)[nH]c4=O)O[C@@H]3COP(=O)(S)O[C@H]3[C@@H](O)[C@H](n4ccc(=O)[nH]c4=O)O[C@@H]3COP(=O)(S)O[C@H]3[C@@H](O)[C@H](n4ccc(N)nc4=O)O[C@@H]3COP(=O)(S)O[C@H]3[C@@H](O)[C@H](n4cnc5c(N)ncnc54)O[C@@H]3CO)[C@H]2O)c(=O)n1 (some centres not stated) | 115 pg/mL | 16.6 | 233 pg/mL | Active | inactive | 2.1
